Laboratory results as given in ChEMBL document CHEMBL1124627, “Long-acting dihydropyridine calcium antagonists. 3. Synthesis and structure-activity relationships for a series of 2-[(heterocyclylmethoxy)methyl] derivatives” (J Med Chem, 1989).

Key:
[1] = target: Voltage-dependent L-type calcium channel subunit alpha-1C (Rattus norvegicus, UniProt P22002); test: Selectivity for vascular (Ca pIC50) over cardiac (negative inotropy IC25) calcium channels; assay type: functional
[2] = species on record: Cavia porcellus; test: Negative logarithm of the molar concentration required to depress contraction in the Langendorff-perfused guinea pig heart by 25%.; assay type: functional
[3] = species on record: Rattus norvegicus; test: Negative logarithm of molar concentration required to block calcium-induced contraction of potassium depolarized rat aorta by 50%; assay type: functional
[4] = test system: Canis familiaris; test: Coronary vasodilator activity in dogs, after administration of a dose of 150 micorg/kg intravenously; assay type: functional, Canis lupus familiaris
Outline: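 Anesthetized beagle dogs fitted with catheters for blood pressure, left ventricular pressure and intravenous dosing. Coronary blood flow was measured by hydrogen clearance with platinum electrodes in the coronary sinus and femoral artery, and cardiac output by thermodilution. Coronary vascular resistance was derived from these measurements. A single intravenous dose was given, and the CVR fall was followed over time to assess duration of action.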

Chain of Voltage-dependent L-type calcium channel subunit alpha-1C (P22002 whole entry, the tested form may be a part): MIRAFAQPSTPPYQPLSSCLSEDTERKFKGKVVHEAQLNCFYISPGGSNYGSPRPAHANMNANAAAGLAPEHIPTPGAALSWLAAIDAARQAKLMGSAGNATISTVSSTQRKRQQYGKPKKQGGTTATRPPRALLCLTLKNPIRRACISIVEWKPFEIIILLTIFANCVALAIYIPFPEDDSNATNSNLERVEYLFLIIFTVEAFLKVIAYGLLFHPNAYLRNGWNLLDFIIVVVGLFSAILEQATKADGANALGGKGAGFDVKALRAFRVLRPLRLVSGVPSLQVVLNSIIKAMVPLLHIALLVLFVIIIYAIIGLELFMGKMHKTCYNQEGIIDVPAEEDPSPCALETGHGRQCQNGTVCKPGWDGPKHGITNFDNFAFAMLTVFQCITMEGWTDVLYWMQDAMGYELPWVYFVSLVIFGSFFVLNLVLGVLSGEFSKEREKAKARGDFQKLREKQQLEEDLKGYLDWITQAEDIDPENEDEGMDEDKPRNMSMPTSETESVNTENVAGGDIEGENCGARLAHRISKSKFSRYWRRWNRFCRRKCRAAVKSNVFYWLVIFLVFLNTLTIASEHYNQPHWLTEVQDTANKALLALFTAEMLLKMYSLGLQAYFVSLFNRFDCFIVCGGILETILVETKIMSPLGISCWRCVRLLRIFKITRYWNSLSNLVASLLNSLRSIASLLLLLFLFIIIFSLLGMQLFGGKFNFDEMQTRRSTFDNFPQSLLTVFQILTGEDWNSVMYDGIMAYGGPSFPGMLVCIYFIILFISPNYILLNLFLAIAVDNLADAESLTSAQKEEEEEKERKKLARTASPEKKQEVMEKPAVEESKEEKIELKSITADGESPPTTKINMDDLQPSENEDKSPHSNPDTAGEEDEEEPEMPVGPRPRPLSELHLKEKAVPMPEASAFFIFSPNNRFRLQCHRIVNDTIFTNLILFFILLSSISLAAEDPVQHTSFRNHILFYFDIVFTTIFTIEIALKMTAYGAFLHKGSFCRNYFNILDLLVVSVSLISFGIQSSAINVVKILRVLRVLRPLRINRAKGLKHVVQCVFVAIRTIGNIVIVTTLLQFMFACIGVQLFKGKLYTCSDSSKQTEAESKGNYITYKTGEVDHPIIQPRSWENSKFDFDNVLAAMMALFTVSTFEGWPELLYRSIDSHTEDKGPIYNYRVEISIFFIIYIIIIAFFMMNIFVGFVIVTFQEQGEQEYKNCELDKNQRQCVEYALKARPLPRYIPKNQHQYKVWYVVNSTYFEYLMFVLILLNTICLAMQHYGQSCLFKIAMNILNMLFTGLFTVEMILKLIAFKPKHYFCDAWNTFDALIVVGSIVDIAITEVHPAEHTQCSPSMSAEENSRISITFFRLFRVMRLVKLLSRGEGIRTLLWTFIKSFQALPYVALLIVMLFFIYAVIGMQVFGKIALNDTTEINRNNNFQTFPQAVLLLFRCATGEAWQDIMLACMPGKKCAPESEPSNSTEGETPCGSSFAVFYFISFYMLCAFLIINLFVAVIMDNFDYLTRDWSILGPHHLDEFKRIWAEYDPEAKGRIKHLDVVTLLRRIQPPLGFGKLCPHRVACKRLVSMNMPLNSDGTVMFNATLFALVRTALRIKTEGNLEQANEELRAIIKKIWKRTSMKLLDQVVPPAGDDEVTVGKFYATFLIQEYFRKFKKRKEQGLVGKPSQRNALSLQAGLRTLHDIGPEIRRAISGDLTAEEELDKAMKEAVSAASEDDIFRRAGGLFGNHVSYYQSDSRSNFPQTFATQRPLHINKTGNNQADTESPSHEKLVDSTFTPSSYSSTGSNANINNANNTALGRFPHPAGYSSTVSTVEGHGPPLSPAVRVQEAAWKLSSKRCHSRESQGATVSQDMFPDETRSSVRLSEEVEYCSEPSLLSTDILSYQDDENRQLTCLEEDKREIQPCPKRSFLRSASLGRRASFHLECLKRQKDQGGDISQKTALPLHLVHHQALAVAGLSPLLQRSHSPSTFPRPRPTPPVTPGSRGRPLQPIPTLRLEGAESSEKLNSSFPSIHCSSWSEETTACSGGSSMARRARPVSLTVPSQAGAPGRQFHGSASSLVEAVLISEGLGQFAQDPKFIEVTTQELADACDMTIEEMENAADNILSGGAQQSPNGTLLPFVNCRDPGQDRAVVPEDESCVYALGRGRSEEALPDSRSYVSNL

| SMILES | Selectivity index [1] | pIC25 [2] | IC50 [3] | Decrease [4] |
| --- | --- | --- | --- | --- |
| CCO/C(O)=C1\C(COCc2cc(=O)n(CCO)c(N)n2)=NC(C)=C(C(=O)OC)C1c1cccc(Cl)c1Cl (centres undefined) | 32 | 7 | 3.16 nM | – |
| CCO/C(O)=C1\C(COCc2cc(O)nc(CN3CCOCC3)n2)=NC(C)=C(C(=O)OC)C1c1cccc(Cl)c1Cl (centres undefined) | 32 | 6.9 | 3.98 nM | – |
| COC(=O)C1=C(C)NC(C)=C(C(=O)OC)C1c1ccccc1[N+](=O)[O-] [NIFEDIPINE] | 8 | 7.5 | – | 77% |
